One data set has as its target recombinant human iNOS (Homo sapiens, UniProt P35228). Put plainly: NOS enzyme assay. The format is biochemical. As to conditions: for activity in the iNOS assay: structure-activity discussion. In outline: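 Recombinant iNOS in 50 mM Tris pH 7.4 with 1.0 mM NADPH, 3.8 µM each of FMN, FAD and tetrahydro-L-biopterin, 2.0 mM DTT and 2.0 µM L-arginine. Test compound was diluted in methanol or water. [3H]arginine (0.1 µCi) started the reaction, run 30 min at room temperature. Stopped with yttrium-silicate arginine-binding SPA beads in NaOH; beads settled 2 h, then counted. IC50 from inhibition curves, mean ± S.D., N≥3.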

The nature of data set [1]: In vivo biodistribution time-course study in control vs. LPS-treated mice. Further details: species or system C57BL/6 mice. The following applies: for Biodistribution Blood / Biodistribution Bone / Biodistribution Brain / Biodistribution Heart / Biodistribution Kidney / Biodistribution Liver / Biodistribution Lung / Biodistribution Muscle: mean ± SD, n = 4. In outline:
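Mature male C57BL/6N mice (6-8 weeks), either given E. coli O127:B8 LPS in PBS (10 mg/kg i.v.) 6 h before tracer or left untreated. HPLC-purified [18F]-labelled test compound (~50 μCi in 10% ethanol/saline) injected i.v. via tail vein. Sacrificed at 5 min, 30 min, 1 h and 2 h. Blood, tissues and organs weighed and gamma-counted against diluted injectate standards, giving %ID/g (mean ± SD).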

The target in another data set is iNOS (Mus musculus, UniProt P29477). In words: Blocking study of [18F]9 uptake in LPS-treated mice. Type of data set: in vivo, C57BL/6N mice.
A further data set has as its target recombinant human eNOS (Homo sapiens, UniProt P29474). Put plainly: NOS enzyme assay. The following applies: iNOS vs eNOS. Type of data set: biochemical. The method in brief: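 The eNOS buffer also had 20 µg/mL calmodulin and 1 mM CaCl2. [3H]arginine started the reaction, 30 min at room temperature. SPA arginine-binding beads stopped it; counted after 2 h. Mean ± S.D., N≥3.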

Chain of recombinant human iNOS (P35228 whole entry): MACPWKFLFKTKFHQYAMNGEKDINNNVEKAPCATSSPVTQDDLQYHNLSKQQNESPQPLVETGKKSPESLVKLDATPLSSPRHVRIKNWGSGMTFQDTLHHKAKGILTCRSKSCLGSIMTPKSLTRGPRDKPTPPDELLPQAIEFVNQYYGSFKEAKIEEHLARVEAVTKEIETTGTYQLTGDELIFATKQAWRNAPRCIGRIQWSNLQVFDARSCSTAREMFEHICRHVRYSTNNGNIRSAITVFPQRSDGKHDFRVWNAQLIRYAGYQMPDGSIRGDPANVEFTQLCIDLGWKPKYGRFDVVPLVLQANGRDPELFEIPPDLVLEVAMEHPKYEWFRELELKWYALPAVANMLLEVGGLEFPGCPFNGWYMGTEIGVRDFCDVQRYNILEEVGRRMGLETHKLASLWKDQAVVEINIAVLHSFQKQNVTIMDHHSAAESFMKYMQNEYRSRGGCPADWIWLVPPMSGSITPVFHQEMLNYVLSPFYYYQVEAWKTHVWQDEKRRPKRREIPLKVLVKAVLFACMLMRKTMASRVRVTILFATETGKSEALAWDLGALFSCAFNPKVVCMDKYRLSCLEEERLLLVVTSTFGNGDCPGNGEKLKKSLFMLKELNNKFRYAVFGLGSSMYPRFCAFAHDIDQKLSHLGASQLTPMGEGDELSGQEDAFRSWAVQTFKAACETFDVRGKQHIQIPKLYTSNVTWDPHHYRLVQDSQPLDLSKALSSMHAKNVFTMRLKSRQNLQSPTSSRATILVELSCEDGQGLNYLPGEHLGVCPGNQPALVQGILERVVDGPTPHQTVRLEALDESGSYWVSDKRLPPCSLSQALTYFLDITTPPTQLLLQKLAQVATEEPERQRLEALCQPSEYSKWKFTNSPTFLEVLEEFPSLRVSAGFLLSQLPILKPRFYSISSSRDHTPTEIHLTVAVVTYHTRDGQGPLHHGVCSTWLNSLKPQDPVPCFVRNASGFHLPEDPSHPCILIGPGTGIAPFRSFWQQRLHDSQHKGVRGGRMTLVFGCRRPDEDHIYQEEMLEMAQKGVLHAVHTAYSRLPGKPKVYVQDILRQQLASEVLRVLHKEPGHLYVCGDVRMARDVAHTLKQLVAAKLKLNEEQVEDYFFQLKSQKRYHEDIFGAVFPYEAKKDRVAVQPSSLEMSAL

Turning to `Nc1ccccn1` [Compound 2-AP, 2-aminopyridine, reference compound], the IC50 (usually the concentration needed to halve the response being measured) at recombinant human iNOS is 108 nM.

With `Cc1cc(N)nc(CC(C)OCCF)c1` (centres unmarked) [Compound 15, 6-(2-(2-Fluoroethoxy)propyl)-4-methylpyridin-2-amine], the “activity in the iNOS assay” value on recombinant human iNOS is “inactive”.

Regarding `COCCC(C)Cc1cc(C)cc(N)n1` (centres unmarked) [Compound 27, 6-(4-methoxy-2-methylbutyl)-4-methylpyridin-2-amine], on recombinant human iNOS, the “activity in the iNOS assay” value is “inactive”.

As to `Cc1cc(N)nc(CC(C)[18F])c1` (centres unmarked) [[^18F]9, [^18F]6-(2-Fluoropropyl)-4-methylpyridin-2-amine], the “Biodistribution Blood” value was 2.37±0.18 %ID/g in data set [1] (5 min, Control mice); 3.69±0.38 %ID/g in data set [1] (5 min, LPS-treated mice); 1.22±0.16 %ID/g in data set [1] (30 min, Control mice); 2.09±0.35 %ID/g in data set [1] (30 min, LPS-treated mice); 0.31±0.04 %ID/g in data set [1] (1 h, Control mice); 0.86±0.09 %ID/g in data set [1] (1 h, LPS-treated mice). Further, the “Biodistribution Blood” value amounted to 0.27±0.22 %ID/g in data set [1] (2 h, Control mice) and 0.23±0.05 %ID/g in data set [1] (2 h, LPS-treated mice). The “Biodistribution Bone” value in data set [1] (5 min, Control mice) was found to be 1.52±0.36 %ID/g; in data set [1] (5 min, LPS-treated mice), 1.59±0.15 %ID/g; in data set [1] (30 min, Control mice), 2.26±0.55 %ID/g; in data set [1] (30 min, LPS-treated mice), 3.70±1.20 %ID/g; in data set [1] (1 h, Control mice) it was 2.57±0.64 %ID/g; in data set [1] (1 h, LPS-treated mice), 4.30±0.90 %ID/g. The “Biodistribution Bone” value in data set [1] (2 h, Control mice) was 5.59±4.20 %ID/g; in data set [1] (2 h, LPS-treated mice), 3.77±1.41 %ID/g. In addition, the “Biodistribution Brain” value is 1.60±0.17 %ID/g in data set [1] (5 min, Control mice); 1.81±0.09 %ID/g in data set [1] (5 min, LPS-treated mice); 0.28±0.02 %ID/g in data set [1] (30 min, Control mice); 0.52±0.15 %ID/g in data set [1] (30 min, LPS-treated mice); 0.11±0.02 %ID/g in data set [1] (1 h, Control mice); 0.19±0.03 %ID/g in data set [1] (1 h, LPS-treated mice). For the same molecule, the “Biodistribution Brain” value in data set [1] (2 h, Control mice) is 0.07±0.03 %ID/g; in data set [1] (2 h, LPS-treated mice), 0.07±0.03 %ID/g. Further, the “Biodistribution Heart” value is recorded as 1.50±0.12 %ID/g in data set [1] (5 min, Control mice); 2.03±0.06 %ID/g in data set [1] (5 min, LPS-treated mice); 0.60±0.05 %ID/g in data set [1] (30 min, Control mice); 1.02±0.16 %ID/g in data set [1] (30 min, LPS-treated mice); 0.19±0.02 %ID/g in data set [1] (1 h, Control mice); 0.41±0.10 %ID/g in data set [1] (1 h, LPS-treated mice). Besides, the “Biodistribution Heart” value in data set [1] (2 h, Control mice) is on record as 0.08±0.02 %ID/g; in data set [1] (2 h, LPS-treated mice), 0.12±0.04 %ID/g. Further, the “Biodistribution Kidney” value stood at 20.6±2.4 %ID/g in data set [1] (5 min, Control mice); 26.7±4.1 %ID/g in data set [1] (5 min, LPS-treated mice); 7.30±0.66 %ID/g in data set [1] (30 min, Control mice); 10.9±2.8 %ID/g in data set [1] (30 min, LPS-treated mice); 2.20±0.25 %ID/g in data set [1] (1 h, Control mice); 3.95±0.53 %ID/g in data set [1] (1 h, LPS-treated mice). Moreover, the “Biodistribution Kidney” value in data set [1] (2 h, Control mice) came to 0.80±0.27 %ID/g; in data set [1] (2 h, LPS-treated mice) it was 0.91±0.63 %ID/g. Moreover, the “Biodistribution Liver” value in data set [1] (5 min, Control mice) stood at 33.2±3.3 %ID/g; in data set [1] (5 min, LPS-treated mice) it was 24.6±3.1 %ID/g; in data set [1] (30 min, Control mice) it was 10.7±0.3 %ID/g; in data set [1] (30 min, LPS-treated mice), 7.06±0.28 %ID/g; in data set [1] (1 h, Control mice) it was 2.59±0.49 %ID/g; in data set [1] (1 h, LPS-treated mice), 2.63±0.52 %ID/g. Moreover, the “Biodistribution Liver” value in data set [1] (2 h, Control mice) stood at 0.74±0.23 %ID/g; in data set [1] (2 h, LPS-treated mice), 0.42±0.15 %ID/g. Besides, the “Biodistribution Lung” value came out at 3.33±0.28 %ID/g in data set [1] (5 min, Control mice); 4.32±0.32 %ID/g in data set [1] (5 min, LPS-treated mice); 1.14±0.13 %ID/g in data set [1] (30 min, Control mice); 1.84±0.27 %ID/g in data set [1] (30 min, LPS-treated mice); 0.31±0.06 %ID/g in data set [1] (1 h, Control mice); 0.73±0.17 %ID/g in data set [1] (1 h, LPS-treated mice). Also, the “Biodistribution Lung” value came to 0.15±0.03 %ID/g in data set [1] (2 h, Control mice) and 0.18±0.09 %ID/g in data set [1] (2 h, LPS-treated mice). Further, the “Biodistribution Muscle” value in data set [1] (5 min, Control mice) is 1.25±0.06 %ID/g; in data set [1] (5 min, LPS-treated mice), 1.64±0.09 %ID/g; in data set [1] (30 min, Control mice) it was 0.71±0.31 %ID/g; in data set [1] (30 min, LPS-treated mice) it was 1.06±0.40 %ID/g; in data set [1] (1 h, Control mice) it was 0.27±0.18 %ID/g; in data set [1] (1 h, LPS-treated mice) it was 0.78±0.47 %ID/g. Besides, the “Biodistribution Muscle” value was 0.34±0.27 %ID/g in data set [1] (2 h, Control mice) and 0.23±0.13 %ID/g in data set [1] (2 h, LPS-treated mice). Moreover, the “increase in injected dose/gram (ID/g) in the lungs, LPS-treated vs control mice” value in data set [1] (5 min) turned out to be 30%; in data set [1] (30 min) it was 60%.

Turning to `CC(=N)NCc1cccc(CN)c1` [Compound 1400W, N-(3-(aminomethyl)benzyl)acetamidine], the “tracer ([18F]9) uptake in the lungs and blood of the LPS-treated mice blocked” value on iNOS (mouse, in vivo) is on record as 32%.

Turning to `CSCCC(C)Cc1cc(C)cc(N)n1` (centres unmarked) [Compound 33, 4-Methyl-6-(2-methyl-4-(methylthio)butyl)pyridin-2-amine], on recombinant human iNOS, the “activity in the iNOS assay” value is “inactive”.

Regarding `Cc1cc(N)nc(CCCF)c1` [Compound 18, 6-(3-Fluoropropyl)-4-methylpyridin-2-amine], the “selectivity against eNOS” value at recombinant human eNOS is recorded as “approximately 30 fold”.

As for `Cc1ccnc(N)c1` [Compound 1, 2-amino-4-methylpyridine], the “blocking of the increased [18F]9 uptake in the LPS-treated mice” value on iNOS (blocking agent 10 mg/kg, i.v., data not shown) was “failed to block”.

Regarding `COC(C)Cc1cc(C)cc(N)n1` (centres unmarked) [Compound 13, 6-(2-Methoxypropyl)-4-methylpyridin-2-amine], the “activity in the iNOS assay” value at recombinant human iNOS was “inactive”.

Source of the values: PMC2782628 (Journal of medicinal chemistry, 2009).
